Molecules are shown by their SMILES. The source made the active and inactive calls.

We go through 3 compounds from ChEMBL document CHEMBL4052634, “Covalent inhibitors of LgtC: A blueprint for the discovery of non-substrate-like inhibitors for bacterial glycosyltransferases” (Bioorg Med Chem, 2017).

The test system of test [1] is Neisseria meningitidis. The test is described as follows: Inhibition of Neisseria meningitidis alpha-1,4-galactosyltransferase at 25 to 100 uM using lactose as substrate preincubated for 10 mins in presence of UDP-Gal followed by substrate addition measured after 20 mins. Summed up:
(§1)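 LgtC pre-incubated 10 min at 30 °C with inhibitor (DMSO, 10% final) and UDP-Gal 28 µM in 13 mM HEPES pH 7.0 with MnCl2 5 mM, CIP 10 U/mL, lysozyme 1 mg/mL, 0.01% Triton; lactose 2 mM then added, 20 min at 30 °C; malachite green absorbance at 620 nm converted via UDP calibration; triplicate.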

Test [2] deals with Neisseria meningitidis. Description: Inhibition of Neisseria meningitidis alpha-1,4-galactosyltransferase at 25 to 50 uM using lactose as substrate preincubated for 10 mins in presence of UDP-Gal followed by substrate addition measured after 20 mins. The method in brief:
as §1

Test [3] in a line: Binding affinity to L-cysteine assessed as covalent adduct formation at 0.06 mmol by 1H NMR analysis. The note with it: TDE = time-dependent effect. The method in brief: (§2)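 Amino acid (0.06 mmol; cysteine in d6-DMSO, serine in D2O) added to inhibitor (0.06 mmol) in d6-DMSO in an NMR tube, mixed by shaking; 1H-NMR (400 MHz) recorded at 298 K at time points from 0-190 min to follow adduct formation.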

The target of test [4] is Intestinal-type alkaline phosphatase (Bos taurus) (UniProt P19111). The test is described as follows: Inhibition of calf intestinal alkaline […] at 0.1 to 100 uM using UDP as substrate after 20 mins by malachite green dye-based assay.
The test system of test [5] is Neisseria meningitidis. The test is described as follows: Inhibition of Neisseria meningitidis alpha-1,4-galactosyltransferase assessed as enzyme activity at 100 uM using beta-lactose as substrate preincubated for 10 mins in presence of UDP-Gal donor followed by substrate addition incubated for 20 mins measured before diafiltration by colorimetric analysis (reference value: 84%). The method in brief:
(§3)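 DTT-activated LgtC pre-incubated with inhibitor (100 µM) or DMSO plus UDP-Gal 28 µM, 10 min at 30 °C; lactose 2 mM added, 20 min at 30 °C. Activity measured in samples taken before, and after diafiltration (10 kDa cut-off, 4 °C, two 50 min spins with one HEPES pH 7.0 wash), under standard conditions (2 mM lactose, 28 µM UDP-Gal, 20 min, 30 °C), malachite green readout.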

A short description of test [6]: Inhibition of Neisseria meningitidis alpha-1,4-galactosyltransferase using lactose as substrate in presence of UDP-Gal measured after 20 min by malachite green dye-based assay. The method in brief:
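Recombinant LgtC, pre-activated with DTT (10 mM, 1:1, 30 min, 30 °C). Reaction contained MnCl2 5 mM, CIP 10 U/mL, lysozyme 1 mg/mL, Triton 0.01%, 13 mM HEPES pH 7.0, lactose 2 mM, inhibitor 0.1–100 µM (10% DMSO final), UDP-Gal 28 µM. No pre-incubation; 20 min at 30 °C. Released phosphate read by malachite green at 620 nm against a UDP calibration curve. Turnover adjusted to 20–50%. IC50 from sigmoidal fit of background-corrected % activity; at least triplicate.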

The subject of test [7] is Neisseria meningitidis. Description: Binding affinity to Neisseria meningitidis alpha-1,4-galactosyltransferase assessed as covalent adduct formation at 100 uM after 20 mins by mass spectrometric analysis. Summed up: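 LgtC stock without DTT activation, diluted in 13 mM HEPES pH 7.0, incubated with inhibitor (100 or 50 µM, added in DMSO; 10% final DMSO) for 20 min at 30 °C; samples injected directly for electrospray MS to detect protein-inhibitor adducts.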

Test [8] in a line: Binding affinity to L-serine assessed as covalent adduct formation at 0.06 mmol by 1H NMR analysis. Summed up:
as §2

Test [9] in a line: Binding affinity to L-lysine assessed as adduct formation at 0.06 mmol by 1H NMR analysis. Summed up: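 Lysine (0.06 mmol in D2O) mixed with inhibitor (0.06 mmol) in d6-DMSO in an NMR tube by shaking; 1H-NMR spectra at 400 MHz, 298 K, taken at time points over 0-190 min.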
Test [10] relates to Neisseria meningitidis. Description: Inhibition of Neisseria meningitidis alpha-1,4-galactosyltransferase at 0.1 to 100 uM using lactose as substrate after 20 mins in presence of UDP-Gal and measured in presence of varying acceptor concentration by malachite green dye-based assay. The method in brief: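 Activated LgtC with inhibitor (0.1-100 µM), UDP-Gal 28 µM, lactose varied 2-50 mM, MnCl2 5 mM, CIP 10 U/ml, lysozyme 1 mg/ml, 0.01% Triton in 13 mM HEPES pH 7.0, no pre-incubation; 20 min at 30 °C, donor turnover 20-50%; malachite green detection of UDP; triplicate.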

Test [11] concerns Neisseria meningitidis. The test is described as follows: Competitive inhibition of Neisseria meningitidis alpha-1,4-galactosyltransferase at 1 to 5 uM using lactose as substrate measured after 20 mins in presence of fixed concentration of UDP-Gal donor and varying concentration of lactose acceptor by Dixon/Cornish-Bowden plot analysis. Summed up: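 Acceptor kinetics using standard protocol without pre-incubation: DTT-activated LgtC, UDP-Gal fixed at 100 µM, inhibitor 1, 2, 3, 4, 5 µM, lactose 5, 15, 25 mM, with 5 mM MnCl2, CIP 10 U/ml, lysozyme 1 mg/ml, 0.01% Triton, 13 mM HEPES pH 7.0, 10% DMSO; 20 min at 30 °C, donor turnover <10%; UDP released read by malachite green.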

The subject of test [12] is Neisseria meningitidis. The test is described as follows: Inhibition of Neisseria meningitidis alpha-1,4-galactosyltransferase C246S mutant expressed in Escherichia coli BL21(DE3) at 100 uM using lactose as substrate in presence of UDP-Gal measured after 20 min by malachite green dye-based assay. The method in brief: (§4)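 Mutant LgtC (His-tag purified, Superdex 200), DTT-activated (10 mM, 1:1, 30 min, 30 °C), no pre-incubation with inhibitor. Final: 2 mM lactose, 28 µM UDP-Gal, 5 mM MnCl2, phosphatase CIP 10 U/mL, lysozyme 1 mg/mL, 0.01% Triton, 13 mM HEPES pH 7.0, 10% DMSO; 20 min, 30 °C. UDP read at 620 nm vs UDP calibration, background-corrected; triplicate.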

Test [13] relates to Neisseria meningitidis. The test is described as follows: Inhibition of Neisseria meningitidis alpha-1,4-galactosyltransferase C246A mutant expressed in Escherichia coli BL21(DE3) at 100 uM using lactose as substrate in presence of UDP-Gal measured after 20 min by malachite green dye-based assay. The method in brief:
as §4

Another test is filed under the species Bos taurus. Description: Inhibition of bovine beta-1,4-galactosyltransferase at 100 uM using GLcNAc as substrate in presence of UDP-Gal measured after 20 mins by malachite green dye-based assay.
Test [14] addresses T1, Galactoside alpha-(1,2)-fucosyltransferase 2 (Homo sapiens) (UniProt Q10981).
T1 sequence (whole entry): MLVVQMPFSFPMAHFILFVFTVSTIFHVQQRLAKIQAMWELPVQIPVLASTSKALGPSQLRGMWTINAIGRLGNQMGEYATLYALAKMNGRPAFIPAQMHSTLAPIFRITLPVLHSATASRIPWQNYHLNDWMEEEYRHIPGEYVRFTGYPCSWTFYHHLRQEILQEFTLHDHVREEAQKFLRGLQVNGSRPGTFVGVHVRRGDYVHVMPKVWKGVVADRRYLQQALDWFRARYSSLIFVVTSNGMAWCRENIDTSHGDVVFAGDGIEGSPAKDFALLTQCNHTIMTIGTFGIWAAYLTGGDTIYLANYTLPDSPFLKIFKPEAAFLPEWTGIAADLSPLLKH
The test is described as follows: Inhibition of human fucosyltransferase2 at 150 uM using alpha-lactose as substrate in presence of GDP-Fuc measured after 20 mins by malachite green dye-based assay.

Another test deals with Pasteurella multocida. The test is described as follows: Inhibition of Pasteurella multocida alpha-2,3-sialyltransferase at 150 uM using beta-lactose as substrate in presence of CMP-Neu5Ac measured after 20 mins by malachite green dye-based assay.
Test [15] relates to Neisseria meningitidis. The test is described as follows: Inhibition of Neisseria meningitidis alpha-1,4-galactosyltransferase assessed as enzyme activity at 100 uM using beta-lactose as substrate in presence of UDP-Gal donor/lactose acceptor incubated for 20 mins measured after diafiltration by colorimetric analysis (reference value: 85 %). Summed up: as §3

Intestinal-type alkaline phosphatase (Bos taurus), sequence (P19111 20-506 limits assumed): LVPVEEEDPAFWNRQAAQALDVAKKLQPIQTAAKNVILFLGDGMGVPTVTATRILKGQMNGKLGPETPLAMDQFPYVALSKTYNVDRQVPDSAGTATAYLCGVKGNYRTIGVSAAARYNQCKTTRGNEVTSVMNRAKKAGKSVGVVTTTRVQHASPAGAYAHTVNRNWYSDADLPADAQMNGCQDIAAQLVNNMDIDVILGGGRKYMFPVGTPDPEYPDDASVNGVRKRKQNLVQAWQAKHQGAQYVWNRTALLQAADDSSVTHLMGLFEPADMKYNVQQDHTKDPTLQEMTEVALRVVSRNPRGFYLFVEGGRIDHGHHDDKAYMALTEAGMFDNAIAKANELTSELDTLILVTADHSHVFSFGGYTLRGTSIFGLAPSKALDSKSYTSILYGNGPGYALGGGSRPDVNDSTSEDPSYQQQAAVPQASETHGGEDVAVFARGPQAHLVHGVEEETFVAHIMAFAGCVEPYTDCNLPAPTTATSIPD

As to `COc1ccc(/C=C2\SC(=S)N(c3ccccc3)C2=O)cc1Br`, the inhibition result in the test on Neisseria meningitidis [1] and in the test on Neisseria meningitidis [2] was “inactive” throughout.
As for `CC1=NN(c2ccccc2)C(=O)/C1=C\c1ccccc1C(F)(F)F`, the Activity entry in test [3] was “Tde”. Besides, the inhibition entry (in test [4]; in the test with Neisseria meningitidis [10]; in the test with Neisseria meningitidis [13]; in the test listed under Bos taurus; in test [14]; in the test with Pasteurella multocida) was “inactive” each time. Besides, the values for the inhibition with Neisseria meningitidis [5] and in the test with Neisseria meningitidis [15] were 30% and 23%, respectively. For the same compound, in [6], the IC50 (in general, the concentration needed to halve the response being measured) is 27 µM. The result with Neisseria meningitidis [7] was Active. In addition, the outcome in [8] and in test [9] was inactive. The inhibition result in the test on Neisseria meningitidis [11] and with Neisseria meningitidis [12] was “Active” throughout.
Take `Cc1nn(-c2ccccc2)c(O)c1Cc1ccccc1C(F)(F)F`: the inhibition (in general, how much of the control response was suppressed) with Neisseria meningitidis [1] is “inactive”.
